Results from ChEMBL document CHEMBL1147229, “Isolation and characterization of new epothilone analogues from recombinant Myxococcus xanthus fermentations” (J Nat Prod, 2003).

How the values were obtained:
Assay type in all cases: functional, cell-based
MCF7 = test: Cytotoxicity against human MCF7 cells after 3 days by SRB assay; settings: MCF7, 72 h
Procedure, shortened: (§1)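 Cells kept in RPMI-1640 with 2 mM L-glutamine, 25 mM HEPES and 10% FBS at 37 °C, 5% CO2. Seeding per well: MCF-7 5000, NCI/ADR 7500, NCI-H460 5000, SF-268 7500; 24 h adherence. Compound at 0.001 to 1000 nM, triplicate wells, 3 days. TCA fixation 1 h at 4 °C, 0.2% SRB 20 min, bound dye extracted in 10 mM Tris, absorbance at 515 nm.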

[1] = Cytotoxicity against human NCI/ADR cells after 3 days by SRB assay; settings: NCI/ADR-RES, 72 h; procedure, shortened: as §1
SF-268 = test: Cytotoxicity against human SF268 cells after 3 days by SRB assay; settings: SF-268, 72 h; procedure, shortened: as §1
NCI-H460 = test: Cytotoxicity against human NCI-H460 cells after 3 days by SRB assay; settings: NCI-H460, 72 h; procedure, shortened: as §1

Row | Structure (SMILES) | IC50 (MCF7) [nM] | IC50 [1] [nM] | IC50 (SF-268) [nM] | IC50 (NCI-H460) [nM]
1 | CC1=C/C[C@@H](/C(C)=C/c2csc(C)n2)OC(=O)C[C@H](O)C(C)(C)C(=O)[C@H](C)[C@@H](O)[C@@H](C)C\C=C\1 | 47 | 250 | 92 | 47
2 | CC1=C/C[C@@H](/C(C)=C/c2csc(C)n2)OC(=O)C[C@H](O)C(C)C(=O)[C@H](C)[C@@H](O)[C@@H](C)C\C=C\1 (stereo not given in full) | 250 | 395 | 390 | 345
3 | C/C1=C/C[C@@H](/C(C)=C/c2csc(C)n2)OC(=O)C[C@H](O)C(C)(C)C(=O)[C@H](C)[C@@H](O)[C@@H](C)C(=O)CC1 | 500 | > 1000 | > 1000 | > 1000
4 | C/C(=C\c1csc(C)n1)[C@@H]1C/C=C\CCC[C@H](C)[C@H](O)[C@@H](C)C(=O)C(C)(C)[C@@H](O)CC(=O)O1 [EPOTHILONE C] | 97 | 310 | 340 | 280
5 | C/C1=C/C[C@@H](/C(C)=C/c2csc(C)n2)OC(=O)C[C@H](O)C(C)(C)C(=O)[C@H](C)[C@@H](O)[C@@H](C)CCC1 [EPOTHILONE D] | 16 | 44 | 18 | 30
